Screens (PubChem)
Diaphorase act – activates diaphorase or chemically reduces, flagging diaphorase assay artifacts. 190,000 tested, 0.005% active. activation factor at 20 µM. Diaphorase/resazurin coupled assay, resorufin fluorescence, 16 min; hits give high values; 1 = vehicle wells, 0 = NADH-free wells;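 active means diaphorase activity raised at least twofold by the compound at 20 µM; inactive means activation factor below 2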
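Test system: Clostridium kluyveri diaphorase, purified enzyme. Buffer or medium: 50 mM HEPES pH 7.4 buffer plus MgCl2 and Tween 20. Also added: 0.114 mM NADH and 0.1 mM resazurin, final amounts. Dosing: compound 20 µM once, DMSO 1%. Schedule: 16 min enzyme reaction, ambient temperature. Detection: fluorescence of resorufin, 544 nm excitation, 590 nm emission.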
Lmaj promast – Leishmania major promastigote growth inhibition; Leishmania major promastigotes, resazurin fluorescence viability; inhibition, % at 10 µM; 200,000 tested, 9% active; AID 1063;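 further: promastigotes grown with compound for 44 hours at 28 °C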
Redox H2O2 prof – compounds producing H2O2 with reducing agent – biochemical, NIH compound library profiling, artefact control for MLSCN library redox annotation, primary screen; DTT-dependent redox cycling H2O2, phenol red/HRP absorbance; 100% = 100 µM peroxide control, 0% = buffer; activation, % at 10 µM; 200,000 tested, 0.03% active; AID 878;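 active means activation of at least 50% relative to the plate's high and low controls in the primary single-dose screen; inactive means activation below 50%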;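 further: compound incubated with DTT at 0.8 mM final as the reducing agent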
Diaphorase inh – counter-screen for diaphorase-based assays: diaphorase inhibitors and chemical oxidizers | AID 1217 | inhibition, % at 20 µM | diaphorase resazurin-to-resorufin fluorescence, NADH, 16 min; bacterial (C. kluyveri) enzyme, not human | 190,000 tested, 0.69% active;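 active means primary screen inhibition at 20 µM above a set limit, cut at about 50% in these data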;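 further: plate controls were DMSO with full reaction for no effect and wells lacking NADH for full effect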
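material = Clostridium kluyveri diaphorase enzyme | amount = 0.14 U/mL diaphorase, enzyme working solution | schedule = incubation 16 min, room temperature | detection = fluorescence of resorufin formed from resazurin, Ex 544/Em 590 nm | benchmarks = positive control minus NADH, DMSO neutral control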
PfG6PD inh – PfG6PD (Plasmodium falciparum) enzyme inhibition. AID 504690. inhibition, % at 20 µM. 350,000 tested, 0.78% active. PfGluPho enzyme, NADPH resazurin-diaphorase fluorescence;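 active means inhibition reaching at least a set limit at 20 µM in the primary screen, cut at about 59% in these data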;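 further: 0% = DMSO wells with substrate and 100% = DMSO wells lacking glucose-6-phosphate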
G6PDH CS – L. mesenteroides G6PDH inhibition counter-screen. 200,000 tested, 0.12% active. inhibition, % at 5 µM. Purified L. mesenteroides G6PDH, diaphorase/resazurin coupled fluorescence, 45 min
* = called active by the depositor; · = no result shown. Only a selection was taken, and hits are over-represented in it overall. Unless noted, no stated cut-off is given here; in the data, active means inhibition above about 50%; inactive means the rest.

SMILES	Diaphorase act	Lmaj promast	Redox H2O2 prof	Diaphorase inh	PfG6PD inh	G6PDH CS
COc1ccc(C(=O)/C=C/c2ccc(OC(=O)c3cc(OC)c(OC)c(OC)c3)cc2)cc1	0.9	65*	1	14	0	-25
CNC(=S)N1N=C(c2ccc(Br)cc2)CC1c1ccc(OC)cc1 (stereo not drawn)	0.8	99*	2	15	1	15
COc1ccc(O)c(CN2CCN(CCc3ccccc3)C(CCO)C2)c1 (stereo not drawn)	0.9	77*	1	14	-7	17
Cc1ccccc1NC(=S)N1CCCN(Cc2ccc(F)cc2)C1	1.1	86*	-2	-9	6	2
COc1ccc(Cl)cc1NC(=O)C1CC(=O)N(C2CCCCC2)C1 (stereo not drawn)	·	·	·	·	2	·
O=C1C2C3C=CC(O3)C2C(=O)N1N=Cc1cccc2ccccc12 (stereo not drawn)	·	·	·	·	1	·
CC(C)CCSc1cc(NCCO)c([N+](=O)[O-])c2nonc12	0.2	13	1	80*	32	12
COc1ccc(CCn2c(NCc3ccco3)nc3c2c(=O)[nH]c(=O)n3C)cc1	1.1	6	-1	-15	20	14
COc1ccc(S(=O)(=O)N2CCN(C3CCN(Cc4ccccc4)CC3)CC2)cc1	0.9	94*	2	9	4	6
CC1CCCCN1S(=O)(=O)c1ccc(S(=O)(=O)N(Cc2ccccc2)Cc2ccco2)cc1 (stereo not drawn)	0.9	69*	1	10	-3	-2
Cc1cccc(NC(=O)CSc2cccc3cccnc23)c1C	·	·	·	·	10	·
Cc1[nH]c2ccc(F)cc2c1CCN(Cc1ccncc1)C(=S)Nc1cccc(F)c1	1	99*	0	-2	11	8
Cc1cc(C#N)c(C)c(SCc2[nH]nc3c2C(c2ccccc2)C(C#N)=C(N)O3)n1 (stereo not drawn)	0.5	16	0	54*	11	1
CC(=O)/C(=N/Nc1ccccc1)Sc1nnc(C(O)c2ccccc2)n1-c1ccccc1 (stereo not drawn)	0.9	4	0	14	9	-9
NC(=O)c1ccsc1NC(=O)c1ccc(S(=O)(=O)N2CCCc3ccccc32)cc1	0.7	99*	1	26	8	15
COc1ccccc1NC(=O)C(C)OC(=O)Cc1ccsc1 (stereo not drawn)	·	·	·	·	-1	·
Cc1cc(C)cc(N(CCC#N)C(=O)COC(=O)c2ccc(OCc3c(C)noc3C)cc2)c1	·	·	·	·	6	·
Cc1c(N=NC2=C(O)CCCC2=O)c(=O)n(-c2ccccc2)n1C	0.8	-11	-1	24	12	22
CC1CCCN(CCCOc2ccc([N+](=O)[O-])cc2)C1 (stereo not drawn)	0.8	89*	0	16	20	0
OC(CNCC1CCCO1)Cn1c2ccc(Cl)cc2c2cc(Cl)ccc21 (stereo not drawn)	1	100*	2	2	14	-4
CCN1C(=O)[C@@H]2[C@@H](c3ccc(SC4CCCCC4)c(OC)c3)N3CCC[C@@]3(C(=O)OC)[C@@H]2C1=O	·	·	·	·	21	·
COc1cccc(C(c2c(N)[nH]c(=S)[nH]c2=O)c2c(N)[nH]c(=S)[nH]c2=O)c1	·	·	·	·	9	·
COc1ccc(OCC(=O)N(Cc2ccco2)C2CCS(=O)(=O)C2)cc1 (stereo not drawn)	·	·	·	·	-11	·
Cc1cccc(C)c1NC(=O)/C(C#N)=C/c1ccc(-c2ccc(C(=O)O)cc2)o1	·	·	·	·	3	·
CCN1C(=O)/C(=C\c2ccncc2)SC1=Nc1ccc(C)c(C)c1	0.9	52*	0	10	13	11
N#Cc1ccc(CN(c2ccncc2)S(=O)(=O)c2ccccc2)cc1	·	·	·	·	8	·
COc1cccc(C(=O)Nc2nc(-c3ccc(S(=O)(=O)N4CCOCC4)cc3)cs2)c1	1	92*	1	1	-3	-27
Cc1cc(Oc2nc3c(C)cccn3c(=O)c2/C=C(\C#N)S(=O)(=O)c2ccc(Cl)cc2)ccc1Cl	0.9	80*	1	9	4	-11
CSc1ccc(CN2CCCC(CO)(Cc3ccccc3)C2)cc1 (stereo not drawn)	0.8	64*	0	20	-4	15
